Screens: PubChem, The Scripps Research Institute Molecular Screening Center
GalR3 antagonist: GalR3 antagonists in HEK293 cells, primary screen, cell-based, fluorescence readout; Galanin receptor type 3 (Homo sapiens), O60755; HEK293 GalR3-CNG cAMP membrane potential fluorescence; galR3 body fused to GalR1 C-terminus; inhibition, % at 3 µM; hit rate 0.44% among 360,000; AID 651719, 2012;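 active means inhibition above the screen-wide average plus 3 SD, cut at about 13% in these data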;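 further: forskolin and galanin both at EC90 stimulate the cells; cAMP rise reported by CNG channel membrane potential dye signal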
Target sequence (O60755 1-299 limits assumed): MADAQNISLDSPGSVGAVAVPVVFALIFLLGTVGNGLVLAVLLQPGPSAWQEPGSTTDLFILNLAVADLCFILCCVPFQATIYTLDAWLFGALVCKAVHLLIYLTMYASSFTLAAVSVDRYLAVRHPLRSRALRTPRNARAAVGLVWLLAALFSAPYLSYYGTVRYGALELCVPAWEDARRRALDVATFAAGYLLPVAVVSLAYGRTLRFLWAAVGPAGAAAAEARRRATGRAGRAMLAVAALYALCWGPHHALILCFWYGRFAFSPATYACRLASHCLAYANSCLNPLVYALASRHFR
GPR7 antag: GPR7 receptor antagonists, primary screen, cell-based, fluorescence, single concentration; Neuropeptides B/W receptor type 1 (Homo sapiens), P48145; GPR7-expressing cells, fluorescence antagonist assay; inhibition, % at 4.4 µM; hit rate 1.1% among 290,000; AID 1861, 2009; in the data active means inhibition above about 16%, passing the limit was not always enough;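 further: cells stimulated with the agonist NPW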
CHO parental Ca: ATP-evoked calcium signal inhibitors, parental CHO, primary screen, counter-screen for OX1R antagonist project, cell-based, fluorescence, Fluo-8 calcium dye | parental CHO-K1, ATP-induced calcium, Fluo-8 fluorescence | inhibition, % at 5.6 µM | hit rate 0.63% among 330,000;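 active means inhibition above that plate's mean sample inhibition plus 3 SD, cut at about 26% in these data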
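Test system: untransfected parental CHO cell line. Compound: one dose, 5.6 µM nominal. Detection: intracellular calcium via Fluo-8 no-wash fluorescent dye. Measure: % inhibition. Benchmarks: ATP-challenged DMSO wells low, unchallenged DMSO wells high.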
OX1R antag-1: OX1R (HCRTR1) antagonists, primary screen, fluorescence, CHO/OX1R cells, Fluo-8 calcium, orexin A; Orexin/Hypocretin receptor type 1 (Homo sapiens), O43613; Fluo-8 calcium fluorescence; inhibition, % at 5 µM; hit rate 0.43% among 330,000; AID 434989, 2010;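 active means inhibition above its plate's threshold, mean inhibition of all tested compounds on the plate plus 3 SD, cut at about 37% in these data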
Target sequence (O43613 whole entry, looked up): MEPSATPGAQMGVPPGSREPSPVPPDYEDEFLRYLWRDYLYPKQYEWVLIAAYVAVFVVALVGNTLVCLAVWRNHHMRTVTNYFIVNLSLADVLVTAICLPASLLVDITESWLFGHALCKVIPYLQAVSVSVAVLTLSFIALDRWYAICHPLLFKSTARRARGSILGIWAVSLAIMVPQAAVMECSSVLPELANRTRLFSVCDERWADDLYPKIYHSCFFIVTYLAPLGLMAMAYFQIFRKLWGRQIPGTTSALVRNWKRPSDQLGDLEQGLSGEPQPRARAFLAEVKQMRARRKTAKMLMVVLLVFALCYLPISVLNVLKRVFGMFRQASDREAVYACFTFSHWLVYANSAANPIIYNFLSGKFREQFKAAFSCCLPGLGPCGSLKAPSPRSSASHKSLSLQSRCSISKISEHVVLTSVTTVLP
OX1R antag-2: antagonists of human orexin 1 receptor (OX1R). inhibition, % at 6.6 µM. OX1R-expressing cells, FRET antagonist read-out. Orexin/Hypocretin receptor type 1 (Homo sapiens), O43613. hit rate 1.8% among 330,000; in the data active means inhibition mostly above about 38%, no sharp cut-off; inactive means mostly below about 40%
OX1R HTRF conf: OX1R (HCRTR1) antagonists, confirmation, cell-based, HTRF. shares compounds with OX1R antag-2. OX1R-expressing cells, HTRF antagonist assay. inhibition, % at 6.6 µM. hit rate 49% among 1,800; in the data active means inhibition above about 55%;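 further: CHO cells expressing OX1R stimulated with orexin A at about EC80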
CHO-K1 HTRF cnt: signal inhibition in parental CHO-K1 cells, counter-screen for OX1R antagonist project, cell-based, HTRF; inhibition, % at 6.6 µM; HTRF counterscreen; hit rate 48% among 1,800; shares compounds with OX1R antag-2; in the data active means inhibition above about 17%
Each line names hits and unclear results; the compound was inactive in the other large screens (follow-up assays come after a bar, where shown). In the library only some 3.1% were active in any assay of this set; here they are far more common.

O=C(OCc1ccccc1C(F)(F)F)c1ccc(Br)c(S(=O)(=O)N2CCOCC2)c1	none (no result: GPR7 antag, CHO parental Ca, OX1R antag-1, OX1R antag-2)
O=C1c2c([N+](=O)[O-])cc([N+](=O)[O-])cc2S(=O)N1Cc1ccccc1 (configuration not stated)	OX1R antag-2 104.8 | OX1R HTRF conf inactive | CHO-K1 HTRF cnt 86.3
COc1ccc(CN(C)C(=O)c2cccc(S(=O)(=O)N3CCc4ccccc43)c2)c(OC)c1	none (no result: GPR7 antag)
CN(CCOC(=O)c1ccc2c(c1)OCCO2)C(C)(C)C	none
CCNc1ccc(C(=O)OCC(=O)NCc2ccc(C)cc2)cc1[N+](=O)[O-]	none
CCN1C(=O)/C(=C2/SC(C)=C(C)N2CC)SC1=S	OX1R antag-2 96 | OX1R HTRF conf 84 | CHO-K1 HTRF cnt inactive
O=C(c1ccccc1)c1ccc(OCC(O)CNCc2ccc(F)cc2)cc1 (configuration not stated)	none (no result: CHO parental Ca, OX1R antag-1, OX1R antag-2)
COc1cccc(CNC(=O)Cn2ccc3cc(S(=O)(=O)N4CCCC4)ccc32)c1OC	none
O=C(Nc1ccc(Cl)c(-c2nc3ccccc3[nH]2)c1)c1ccc2c(c1)OCO2	OX1R antag-2 82.2 | OX1R HTRF conf 84.1 | CHO-K1 HTRF cnt inactive
Cc1ccc2nc3c(cc(C(=O)NCc4ccco4)c(=N)n3Cc3ccco3)c(=O)n2c1	none
N/C(=N\OC(=O)c1ccc(Cl)c([N+](=O)[O-])c1)c1ccccn1	OX1R antag-2 114.0 | OX1R HTRF conf inactive | CHO-K1 HTRF cnt 58.3
Cn1cnnc1SCc1ccc(C(=O)N=Nc2c(O)n(C)c3ccccc23)cc1	OX1R antag-2 138.8 | OX1R HTRF conf inactive | CHO-K1 HTRF cnt 61.6
Cc1ccccc1-n1nc(C(=O)O)c(C)c(C#N)c1=O	OX1R antag-2 101 | OX1R HTRF conf inactive | CHO-K1 HTRF cnt 36
O=C(Nc1cnn(Cc2ccc(Cl)cc2)c1)c1cccs1	none
COc1ccc([N+](=O)[O-])cc1NC(=O)CSCc1ccc(Br)cc1	none
Cc1cc(Nc2ccc(N(C)C)cc2)n2ncnc2n1	none
CN(C)c1ccc(/C=C2\c3ccccc3C(=O)N2c2ccccc2)cn1	none (no result: GPR7 antag, CHO parental Ca, OX1R antag-1, OX1R antag-2)
c1ccc(CN2CCN(C3CCCSc4ccccc43)CC2)cc1 (configuration not stated)	OX1R antag-2 87 (no result: GPR7 antag) | OX1R HTRF conf 79 | CHO-K1 HTRF cnt inactive
CCCCNC(=O)c1cc2c(=O)n3cccc(C)c3nc2n(CCN2CCOCC2)c1=N	OX1R antag-2 112 | OX1R HTRF conf inactive | CHO-K1 HTRF cnt 55
Cc1ccc2nc3c(cc(C(=O)NCC4CCCO4)c(=N)n3CC3CCCO3)c(=O)n2c1 (configuration not stated)	OX1R antag-2 140 (no result: GalR3 antagonist) | OX1R HTRF conf inactive | CHO-K1 HTRF cnt 72
O=C(CNC(=O)c1ccccc1F)NCCc1ccccc1F	none (no result: GPR7 antag)
CCN1CCCC1CNC(=O)C1CCCN(S(=O)(=O)c2cccc3nsnc23)C1 (configuration not stated)	OX1R antag-2 118.3 | OX1R HTRF conf inactive | CHO-K1 HTRF cnt 61.6
CCN(C(=O)COC(=O)/C=C/c1cnc2ccccc2n1)C1CCS(=O)(=O)C1 (configuration not stated)	OX1R antag-2 82 | OX1R HTRF conf inactive | CHO-K1 HTRF cnt 46
Cc1ccc(NS(=O)(=O)c2c(C(=O)N3CCCCCC3)c(C)n(C)c2C)c(Cl)c1	none
c1ccc(Nc2ccc(NCCc3c[nH]c4ccccc34)cc2)cc1	none (no result: GPR7 antag, CHO parental Ca, OX1R antag-1, OX1R antag-2)
CCN(CC(=O)Nc1c(F)cccc1F)C(=O)C1CCCO1 (configuration not stated)	none (no result: GPR7 antag, CHO parental Ca, OX1R antag-1, OX1R antag-2)
CC(C)c1ccc(NC2CCCN(C(=O)c3ccoc3)C2)cc1 (configuration not stated)	none
CCOc1ccccc1N(CC(=O)NCCSc1ccccn1)S(=O)(=O)c1ccccc1	OX1R antag-2 79.9 | OX1R HTRF conf 77.3 | CHO-K1 HTRF cnt inactive
CC1CCN(C(=O)Cn2c3ccc(F)cc3c3nc4n(c(=O)c32)CCCS4)CC1	OX1R antag-2 91 (no result: GalR3 antagonist) | OX1R HTRF conf inactive | CHO-K1 HTRF cnt inactive
CCN1C(=O)c2cccc3c(S(=O)(=O)Nc4ccncc4)ccc1c23	none (no result: GalR3 antagonist)
O=[N+]([O-])c1ccc2nnn(O)c2c1	OX1R antag-2 91 | OX1R HTRF conf inactive | CHO-K1 HTRF cnt 46
CC(C)=CCC/C(C)=C/CNC(=O)C[C@H]1C[C@H](C(=O)N2CCCCC2)[C@@]2(C)c3[nH]c4ccc(Cl)cc4c3CCN2C1=O	none (no result: GPR7 antag)
N#CC1=C(N)C2=C(N3CCCCC3)CCCC2C1(C#N)C#N (configuration not stated)	none (no result: GalR3 antagonist)
CCC(NC(=O)CNC(=O)c1ccc2c(c1)OCO2)c1ccc(Br)cc1 (configuration not stated)	none (no result: GPR7 antag, CHO parental Ca, OX1R antag-1, OX1R antag-2)
CN(c1ccc(O)cc1)c1nc(O)c(C2=c3ccccc3=NC2=O)s1	OX1R antag-2 79 (no result: GPR7 antag) | OX1R HTRF conf inactive | CHO-K1 HTRF cnt inactive
Cc1ccc(-c2ccccc2NC(=O)CS(=O)CC(=O)Nc2ccc(C)c(Cl)c2)o1 (configuration not stated)	OX1R antag-2 82 | OX1R HTRF conf inactive | CHO-K1 HTRF cnt inactive
Cc1oc2c(c1C(=O)O)C(=O)c1ccccc1C2=O	OX1R antag-2 97.3 | OX1R HTRF conf 71.9 | CHO-K1 HTRF cnt 85.9
O=C(NCCN1CCC(n2c(=O)[nH]c3ccccc32)CC1)c1ccc(Cl)cc1Cl	none (no result: GPR7 antag, CHO parental Ca, OX1R antag-1, OX1R antag-2)
COCC(=O)N1CCN(c2ccc([N+](=O)[O-])cc2)CC1	OX1R antag-2 159.8 | OX1R HTRF conf inactive | CHO-K1 HTRF cnt 41.1
Nc1nnc(-c2cccc([N+](=O)[O-])c2)s1	OX1R antag-2 111 | OX1R HTRF conf inactive | CHO-K1 HTRF cnt 40
O=c1oc2ccccc2n1CCn1c2ccccc2c2nc3ccccc3nc21	none
O=C(Cn1cnc2sc3c(c2c1=O)CCCC3)NCC(=O)Nc1c(F)cc(F)cc1Br	none
Cn1c(N=NC(=O)c2ccccc2)c(O)c2ccccc21	OX1R antag-2 137 | OX1R HTRF conf 98 | CHO-K1 HTRF cnt 52
c1csc(-c2nnc(-c3ccc(N4CCOCC4)cc3)o2)c1	OX1R antag-2 77 | OX1R HTRF conf 83 | CHO-K1 HTRF cnt inactive
CCOC(=O)C(=Cc1ccc(-c2ccsc2C(=O)OC)o1)C(=O)OCC	none
COc1cc2c(cc1OC)C(c1ccccc1)=NCC2	none
